One data set concerns KCL-22. Nature of the data set: Cytotoxicity against human KCL-22 cells assessed as reduction in cell viability measured after 48 hrs by Hoechst 33342/propidium iodide staining based imaging analysis. In kind it is functional. The method in brief:
(§1)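 Cells were seeded at 10,000 per well (HS-27 at 3,000) in 10% FBS RPMI (leukemic lines) or DMEM (MDA-MB-231, HS-27). Compound in DMSO (1% v/v final) at 0.5–100 µM for 48 h. Hoechst 33342 and PI were added 2 h before automated imaging; dead cells were co-stained. Quadruplicates. CC50 was taken by linear interpolation between the two concentrations nearest 50% death.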

Data set [1] concerns the target T1, Solute carrier family 2, facilitated glucose transporter member 4 (Homo sapiens) (UniProt P14672).
T1 sequence (whole entry): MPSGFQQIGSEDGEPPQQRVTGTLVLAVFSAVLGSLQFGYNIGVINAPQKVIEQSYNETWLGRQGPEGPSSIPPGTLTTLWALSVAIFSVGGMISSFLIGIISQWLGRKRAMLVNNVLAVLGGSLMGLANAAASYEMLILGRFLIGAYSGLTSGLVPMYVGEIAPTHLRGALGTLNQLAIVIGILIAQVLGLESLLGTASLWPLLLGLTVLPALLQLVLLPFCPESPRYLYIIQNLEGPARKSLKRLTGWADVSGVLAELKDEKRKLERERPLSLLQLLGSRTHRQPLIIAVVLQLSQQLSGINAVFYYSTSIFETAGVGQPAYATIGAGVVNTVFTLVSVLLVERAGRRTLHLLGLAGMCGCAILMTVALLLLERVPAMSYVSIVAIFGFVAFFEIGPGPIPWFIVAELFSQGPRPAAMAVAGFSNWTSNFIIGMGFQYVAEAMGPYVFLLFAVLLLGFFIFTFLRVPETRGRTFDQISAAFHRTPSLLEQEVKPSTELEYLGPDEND
Nature of the data set: Inhibition of transport activity of human GLUT4 expressed in hexose transporter deficient […] erg4 yeast cells assessed as reduction in transporter-mediated [14C]-hexose uptake into cells at 100 uM measured after 10 mins by scintillation counting method relative to control. In kind it is cell-based. In short, it runs like this:
(§2)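 The hxt0 yeast strain expressing one human GLUT was grown at 30 °C and resuspended in PBS pH 7.4 at OD600 ~10. Uptake was started with 14C-glucose at 5 mM final (GLUT1, GLUT4) or 14C-fructose at 10 mM final (GLUT5). It was quenched after 10 min with ice-cold 0.1 M KPi/0.1 M LiCl pH 5.5, filtered and counted by scintillation. Compound at 100 μM with 1% DMSO; DMSO control and phloretin 200 μM (GLUT1/4) or MSNBA 100 μM (GLUT5) as references. Triplicates.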

The next data set deals with CCRF-CEM. Kind of data set: Cytotoxicity against human CCRF-CEM cells assessed as reduction in cell viability measured after 48 hrs by Hoechst 33342/propidium iodide staining based imaging analysis. The class given is functional. The method in brief: as §1
For data set [2], the target named is T2, Histone deacetylase 8 (Homo sapiens) (UniProt Q9BY41).
T2 sequence (whole entry): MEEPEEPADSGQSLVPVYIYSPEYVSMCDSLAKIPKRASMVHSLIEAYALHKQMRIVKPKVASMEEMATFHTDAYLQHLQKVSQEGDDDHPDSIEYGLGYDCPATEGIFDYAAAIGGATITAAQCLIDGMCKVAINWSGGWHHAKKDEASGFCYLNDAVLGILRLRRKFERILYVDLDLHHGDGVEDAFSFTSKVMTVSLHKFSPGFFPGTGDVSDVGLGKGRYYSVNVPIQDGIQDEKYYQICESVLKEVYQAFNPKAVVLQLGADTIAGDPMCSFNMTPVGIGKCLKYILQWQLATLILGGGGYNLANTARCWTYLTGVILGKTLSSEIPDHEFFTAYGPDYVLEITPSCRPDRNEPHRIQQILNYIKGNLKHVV
Kind of data set: Inhibition of recombinant human His6/SUMO-tagged HDAC8 expressed in Escherichia coli (BL21) DE3 pLysS assessed as residual activity at 50 uM using Boc-Lys(trifluoroacetyl)-AMC as substrate preincubated for 60 mins followed by substrate addition and measured after 60 mins by fluorescence assay relative to control. The conditions noted are these: time 120.0 min. The method in brief: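 20 μM Boc-Lys(trifluoroacetyl)-AMC was then added for 60 min at 30 °C, the reaction stopped with 1.7 μM SATFMK and developed with 0.4 mg/ml trypsin, and AMC fluorescence read at Ex 350/Em 450 nm. Triplicates; percent relative activity.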

The test system of a further data set is HS27. Nature of the data set: Cytotoxicity against human HS27 cells assessed as reduction in cell viability measured after 48 hrs by Hoechst 33342/propidium iodide staining based imaging analysis. The following applies: hs27, 48 h. The method in brief:
as §1

Data set [3] addresses T3, Solute carrier family 2, facilitated glucose transporter member 5 (Homo sapiens) (UniProt P22732).
T3 sequence (whole entry): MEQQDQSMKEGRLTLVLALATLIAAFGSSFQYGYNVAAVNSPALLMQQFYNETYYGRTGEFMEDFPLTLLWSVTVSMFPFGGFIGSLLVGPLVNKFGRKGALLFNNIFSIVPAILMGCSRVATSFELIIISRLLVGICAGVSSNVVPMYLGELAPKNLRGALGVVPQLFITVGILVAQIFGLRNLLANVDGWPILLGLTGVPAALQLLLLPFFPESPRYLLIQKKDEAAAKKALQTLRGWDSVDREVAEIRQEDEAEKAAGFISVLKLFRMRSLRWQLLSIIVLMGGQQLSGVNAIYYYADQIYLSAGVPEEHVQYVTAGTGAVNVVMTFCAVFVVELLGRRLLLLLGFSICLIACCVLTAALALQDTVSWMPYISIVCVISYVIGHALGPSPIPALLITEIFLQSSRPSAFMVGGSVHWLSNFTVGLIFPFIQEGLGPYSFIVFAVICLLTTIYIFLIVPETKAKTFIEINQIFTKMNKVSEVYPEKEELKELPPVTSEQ
Kind of data set: Inhibition of transport activity of human GLUT5 expressed in hexose transporter deficient VW4000 yeast cells assessed as reduction in transporter-mediated [14C]-fructose uptake into cells at 100 uM measured after 10 mins by scintillation counting method. The class given is cell-based. In short, it runs like this:
as §2

The source made the active and inactive calls. The calls are words filed in the database; no cut-off is given here.

With `O=C(CN1C(=O)S/C(=C/c2ccco2)C1=O)Nc1nc2ccccc2s1`, the values for the CC50 in the data set on KCL-22, in the data set with CCRF-CEM and with HS27 were 15.3 µM, 1.7 µM and 44 µM, respectively. Further, the inhibition in data set [1] was over 50%. In data set [2], the Activity is over 50%. The inhibition result in data set [3] is “inactive”.

On to `O=C(CN1C(=O)S/C(=C/c2ccco2)C1=O)Nc1ccc(Cl)c(Cl)c1`, for which the figures for the CC50 with KCL-22, in the data set with CCRF-CEM and with HS27 were 72.2 µM, 7.8 µM and over 100 µM, respectively. For the same compound, in data set [1], the inhibition is over 50%. The Activity in data set [2] was over 50%. Moreover, the inhibition result in data set [3] was “inactive”.

Usually CC50 stands for the concentration giving 50% cytotoxicity. Usually inhibition stands for the share of the control response that was lost under treatment.

Source of the values: ChEMBL document CHEMBL4765368, “Structure guided design and synthesis of furyl thiazolidinedione derivatives as inhibitors of GLUT 1 and GLUT 4, and evaluation of their anti-leukemic potential” (Eur J Med Chem, 2020).
